Laboratory results reported in ChEMBL document CHEMBL6134776, “New anti-ovarian cancer quinolone derivatives acting by modulating microRNA processing machinery” (RSC Med Chem, 2025).
Blank lines part the entries; values can stand above or below the compound they belong to. The source made the active and inactive calls. No cut-off for these calls is given here.

Tests used:
[1] = tested on: SKOV-3 (Homo sapiens); assay: Antiproliferative activity against human SKOV-3 cells assessed as growth inhibition measured after 72 hrs
[2] = tested on: SK-OV-3; assay: Antiproliferative activity against human SK-OV-3 cells assessed as growth inhibition measured after 72 hrs; type: functional
In short: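 100 000 SKOV-3 or Wi-38 cells per 35 mm dish, allowed to adhere, then given compound at scalar concentrations. First pass ran up to 200 μM (SKOV-3) or 250 μM (Wi-38), then a narrowed range. Cells counted after 72 h and GI50/CC50 taken by linear regression with 95% CI. Three experiments in triplicate, three counts per sample.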

[3] = target: T1, DNA topoisomerase 1 (Homo sapiens) (UniProt P11387); assay: Inhibition of human topoisomerase I at 100 uM by spectrophotometric analysis
T1 sequence (whole entry): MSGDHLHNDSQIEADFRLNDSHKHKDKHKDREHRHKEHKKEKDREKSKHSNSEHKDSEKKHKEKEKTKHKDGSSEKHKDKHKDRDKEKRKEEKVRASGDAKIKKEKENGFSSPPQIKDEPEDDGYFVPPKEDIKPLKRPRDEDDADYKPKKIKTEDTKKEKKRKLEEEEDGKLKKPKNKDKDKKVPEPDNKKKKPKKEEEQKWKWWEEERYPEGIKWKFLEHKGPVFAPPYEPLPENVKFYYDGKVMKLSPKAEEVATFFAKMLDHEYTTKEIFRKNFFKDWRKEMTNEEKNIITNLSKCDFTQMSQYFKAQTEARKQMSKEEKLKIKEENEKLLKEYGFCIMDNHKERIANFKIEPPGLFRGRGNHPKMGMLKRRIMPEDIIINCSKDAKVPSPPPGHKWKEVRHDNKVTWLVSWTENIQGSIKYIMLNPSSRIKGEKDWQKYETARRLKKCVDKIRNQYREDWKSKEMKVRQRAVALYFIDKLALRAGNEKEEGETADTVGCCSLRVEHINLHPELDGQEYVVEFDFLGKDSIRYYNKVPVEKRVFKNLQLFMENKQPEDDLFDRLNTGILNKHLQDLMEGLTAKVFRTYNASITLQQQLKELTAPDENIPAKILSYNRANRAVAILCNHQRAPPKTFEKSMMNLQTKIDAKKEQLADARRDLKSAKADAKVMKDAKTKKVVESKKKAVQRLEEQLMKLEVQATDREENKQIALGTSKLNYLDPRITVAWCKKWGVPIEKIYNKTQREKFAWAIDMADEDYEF

[4] = species: Homo sapiens; assay: Inhibition of human topoisomerase II at 100 uM by spectrophotometric analysis
[5] = tested on: HCCLM3; assay: Antiproliferative activity against TRBP knockout human HCCLM3 cells assessed as growth inhibition at 30 uM measured after 48 hrs by CCK-8 method; type: functional, cell-based
In short: (§1)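 HCCLM3 and SK-Hep-1 cells, TRBP wild-type and knockout, seeded at 10 000 cells/well and left to adhere overnight. Treated 48 h alongside a 0.1% DMSO negative control and a 125 μM enoxacin positive control. Viability read with 10% CCK-8 in DMEM, 30 min at 37 °C, at 450 nm.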

[6] = tested on: SK-HEP1; assay: Antiproliferative activity against TRBP knockout human SK-HEP1cells assessed as growth inhibition at 30 uM measured after 48 hrs by CCK-8 method; type: functional, cell-based
In short: as §1

[7] = tested on: HCCLM3; assay: Antiproliferative activity against wild type human HCCLM3 cells assessed as growth inhibition at 30 uM measured after 48 hrs by CCK-8 method relative to control; type: functional, cell-based
In short: as §1

[8] = tested on: SK-HEP1; assay: Antiproliferative activity against wild type human SK-HEP1 cells assessed as growth inhibition at 30 uM measured after 48 hrs by CCK-8 method; type: functional, cell-based
In short: as §1

[9] = tested on: SK-HEP1; assay: Antiproliferative activity against wild type human SK-HEP1 cells assessed as growth inhibition at 50 uM measured after 48 hrs by CCK-8 method; type: functional, cell-based
In short: as §1

[10] = tested on: SK-HEP1; assay: Antiproliferative activity against TRBP knockout human SK-HEP1 cells assessed as growth inhibition at 50 uM measured after 48 hrs by CCK-8 method; type: functional, cell-based
In short: as §1

[11] = tested on: MCF7; assay: Antiproliferative activity against human MCF7 cells assessed as growth inhibition at 30 uM measured after 72 hrs; type: functional, cell-based
In short: (§2)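 Cells dosed at 30 μM for 72 h in RPMI 1640 (A2780, SKOV-3) or DMEM (MCF-7, A549, HCT-116), 10% FBS, 37 °C, 5% CO2. Total and viable cell numbers taken by trypan blue with an automated counter. Viable cells given as % of DMSO; dead cells as a percentage. At least three independent experiments.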

[12] = tested on: A549; assay: Antiproliferative activity against human A549 cells assessed as growth inhibition at 30 uM measured after 72 hrs; type: functional, cell-based
In short: as §2

[13] = tested on: HCT-116; assay: Antiproliferative activity against human HCT-116 cells assessed as growth inhibition at 30 uM measured after 72 hrs; type: functional, cell-based
In short: as §2

[14] = tested on: SK-OV-3; assay: Induction of cell death in human SK-OV-3 cells assessed as reduction in total number of cells at 30 uM incubated for 72 hrs by trypan blue staining based analysis; type: functional
In short: as §2

[15] = tested on: A2780; assay: Induction of cell death in human A2780 cells assessed as reduction in total number of cells at 30 uM incubated for 72 hrs by trypan blue staining based analysis; type: functional
In short: as §2

[16] = tested on: A2780; assay: Induction of cell death in human A2780 cells assessed as increase in percentage of dead cells at 30 uM incubated for 72 hrs by trypan blue staining based analysis; type: functional
In short: as §2

[17] = tested on: A2780; assay: Upregulation of cleaved PARP1 level in human A2780 cells by Western blot analysis; type: functional, cell-based
In short: (§3)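 SKOV-3 and A2780 given 30 μM compound for 72 h. Protein extracts run on 4–12% bis–tris gels and blotted to nitrocellulose, blocked in 5% milk. Probed for cleaved PARP and Bcl-XL, with β-actin as loading control.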

[18] = tested on: A2780; assay: Downregulation of Bcl-Xl level in human A2780 cells by Western blot analysis; type: functional, cell-based
In short: as §3

[19] = tested on: SK-OV-3; assay: Effect on cleaved PARP1 level in human SK-OV-3 cells by Western blot analysis; type: functional, cell-based
In short: as §3

[20] = tested on: SK-OV-3; assay: Effect on Bcl-Xl level in human SK-OV-3 cells by Western blot analysis; type: functional, cell-based
In short: as §3

[21] = tested on: A2780; assay: Antiproliferative activity against human A2780 cells assessed as growth inhibition at 30 uM measured after 72 hrs; type: functional, cell-based
In short: as §2

[22] = tested on: HEK-293T; assay: Induction of RNAi enhancing activity in HEK293T cells transfected with shGAPDH assessed as decrease in amount of GAPDH mRNA at 50 uM incubated for 48 hrs by qRT-PCR; type: functional, cell-based; details: Homo sapiens
In short: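 HEK-293T stably expressing shGAPDH or scrambled shRNA (lentiviral transduction, puromycin 3 μg mL−1 selection) treated 48 h at 50 μM. GAPDH mRNA measured by qRT-PCR against ATP5O, relative to sh-Scr/DMSO set to 1. At least three independent experiments.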

[23] = tested on: Cisplatin-resistant A2780; assay: Antiproliferative activity against human Cisplatin-resistant A2780 cells assessed as growth inhibition at 30 uM measured after 48 hrs
[24] = tested on: A2780; assay: Antiproliferative activity against human A2780 cells assessed as growth inhibition at 30 uM measured after 48 hrs in presence of cisplatin
[25] = tested on: Cisplatin-resistant A2780; assay: Antiproliferative activity against human Cisplatin-resistant A2780 cells assessed as growth inhibition at 30 uM measured after 48 hrs in presence of cisplatin
[26] = tested on: HeLa; assay: Induction of miR-21-5p biogenesis in human HeLa cells assessed as decrease in renilla luciferase activity at 50 uM measured after 6 hrs by dual-luciferase reporter assay

GI50 [2]: > 100 µM
Compound: Cc1c(N2CCC3CCCCC3C2)c(N)cc2c(=O)c(C(=O)O)cn(C3CC3)c12 (stereo not drawn)

GI50 [2]: > 100 µM
Compound: Cc1c(N2CCOCC2)c(N)cc2c(=O)c(C(=O)O)cn(C3CC3)c12

GI50 [2]: > 100 µM
Compound: Cc1c(N2CCCCC2)c(N)cc2c(=O)c(C(=O)O)cn(C3CC3)c12

GI50 [2]: 100 µM
Compound: Cc1c(N2CC(C)OC(C)C2)c(N)cc2c(=O)c(C(=O)O)cn(C3CC3)c12 (stereo not drawn)

GI50 [2]: > 100 µM
Compound: Cc1c(N2CCC(O)CC2)c(N)cc2c(=O)c(C(=O)O)cn(C3CC3)c12

inhibition [3]: inactive
inhibition [4]: inactive
Compound: O=C(O)c1cn(C2CC2)c2cc(N3CCc4ccccc4C3)c(F)cc2c1=O
Activity [5]: inactive
Activity [6]: inactive
Activity [7]: Active
Activity [8]: inactive
Activity [9]: Active
Activity [10]: inactive
Activity [11]: Active
Activity [12]: Active
Activity [13]: Active
Activity [14]: Active
Activity [15]: Active
Activity [16]: Active
Activity [17]: Active
Activity [18]: Active
Activity [19]: inactive
Activity [20]: inactive
Activity [21]: Active
Activity [22]: Active
Activity [23]: Active
Activity [24]: Active
Activity [25]: Active
Activity [26]: Active

The remaining lines, values behind:

Compound: Cc1c(NCCN2CCCCC2)c(N)cc2c(=O)c(C(=O)O)cn(C3CC3)c12
GI50 at 72 h [1]: ≥ 25 µM

Compound: CC(C)(C)n1cc(C(=O)O)c(=O)c2cc(N)c(N3CCc4ccccc43)cc21
GI50 [2]: > 100 µM

Compound: Cc1c(N2Cc3ccccc3C2)c(N)cc2c(=O)c(C(=O)O)cn(C3CC3)c12
GI50 at 72 h [1]: ≥ 25 µM

Compound: Nc1cc2c(=O)c(C(=O)O)cn(C3CC3)c2cc1N1CCc2ncncc2C1
GI50 at 72 h [1]: ≥ 25 µM
